Experiment: Toxicity liver stage against HepG2, at 10uM
Format: cell-based
Set-up: test concentration 10 uM, cell line HepG2-A16-CD81EGFP
Details: human, HepG2-A16-CD81EGFP cells; read-out: INHIBITION
Procedure, shortened: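 Uninfected HepG2-A16-CD81EGFP cells, 3 × 10^3 per well, 1536-well, plated on prespotted compound at 10 μM final, parasite-free screening media added to match infected plates; puromycin 10 μM positive, DMSO 0.5% negative; run in parallel with 48 h PbLuc assay at 37 °C, 5% CO2; viability by CellTiter-Glo luminescence, normalized to controls.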

O=c1c(NCCNCCO)c(N2CCN(Cc3ccccc3)CC2)c1=O
cytotoxicity at 10 µM: -5.9%

COCc1cc(NCc2ccccc2-n2cncn2)ncn1
cytotoxicity at 10 µM: -0.132%

COc1cccc2c1N(CC(=O)Nc1ccc(Cl)cn1)CCC2
cytotoxicity at 10 µM: 64.9%

CC(C)c1cc(N2CCN(c3ccc(O)cc3)CC2)n2nccc2n1
cytotoxicity at 10 µM: -5.76%

Cn1c(-c2cccs2)nn(CCNS(=O)(=O)c2ccccc2Cl)c1=O
cytotoxicity at 10 µM: -9.48%

N#Cc1nccnc1N1CCC(C(O)c2cccs2)CC1 (stereo not given)
cytotoxicity at 10 µM: -38%

Cc1cc(CN(C)C(=O)CNS(=O)(=O)c2cccs2)no1
cytotoxicity at 10 µM: -33.4%

CN1CCN(c2ncnc3c2c(C(=O)NC2CC2)c2ccccn23)CC1
cytotoxicity at 10 µM: 3.34%

Cc1ncsc1CCC(=O)NCc1cc2n(n1)CCNC2
cytotoxicity at 10 µM: -3.78%

CCCc1nccn1-c1ccc(C(C)O)cc1 (stereo not given)
cytotoxicity at 10 µM: 5.38%

O[C@H]1CN(Cc2ccc3c(c2)OCCO3)CC[C@@]12CCCO2
cytotoxicity at 10 µM: -2.92%

COc1ccc(CN(Cc2cn(C)nc2C)CC2CCCO2)c(OC)c1 (stereo not given)
cytotoxicity at 10 µM: -7.3%

CN(CCc1ccccn1)C(=O)c1cn2c(n1)CNCC2
cytotoxicity at 10 µM: -43.5%

COc1ccccc1C(C)CC(=O)N1CCCS1(=O)=O (stereo not given)
cytotoxicity at 10 µM: -11.6%

Cc1ccc(C)c(S(=O)(=O)NC(=O)c2ccc(C)[nH]c2=O)c1
cytotoxicity at 10 µM: -1.07%

CCn1cc(-n2cc3nc(N4CCC(C)CC4)[nH]cc-3c2=O)cn1
cytotoxicity at 10 µM: 6.97%

O=S(=O)(NCC1COc2ccccc2C1)N1CCCCC1 (stereo not given)
cytotoxicity at 10 µM: -0.628%

O=C(c1ccccn1)N1Cc2nccn2CC(COc2cccnc2)C1 (stereo not given)
cytotoxicity at 10 µM: -9.52%

COc1ncccc1C(=O)N1CC[C@H]2C[C@@H](c3ccncn3)O[C@@H]2C1
cytotoxicity at 10 µM: -2.24%

Fc1ccc(CN2CCn3cc(Cn4cccn4)nc3C2)cc1
cytotoxicity at 10 µM: 0.864%

O=C(CCC(F)(F)F)N1CCN(Cc2ccncc2)[C@@H]2CS(=O)(=O)C[C@@H]21
cytotoxicity at 10 µM: -2.11%

Cc1cc(CN(C)C2CCCN(c3cccnn3)C2)no1 (stereo not given)
cytotoxicity at 10 µM: -2.45%

Cc1occc1C(=O)N1C[C@@H]2OCCN(C(C)C)[C@@H]2C1
cytotoxicity at 10 µM: -73.4%

Cn1cccc1C(=O)N1CCCCC1c1[nH]ncc1S(C)(=O)=O (stereo not given)
cytotoxicity at 10 µM: -4.66%

O=C(N1CCSCC1)C1(O)Cc2ccccc2C1
cytotoxicity at 10 µM: 6.35%

Cc1cccc(C(C(=O)N(C)Cc2ccon2)N(C)C)c1 (stereo not given)
cytotoxicity at 10 µM: 5.4%

Cc1ccc(C)c(OCc2nnc(SCC3CCCN(C)C3)o2)c1 (stereo not given)
cytotoxicity at 10 µM: 5.24%

COc1cc(N2C[C@@H]3COC[C@]3(COc3ccc(C#N)cn3)C2)ncn1
cytotoxicity at 10 µM: 32.2%

CCCc1nnc(N2CCN(c3ccccc3Cl)CC2)o1
cytotoxicity at 10 µM: 0.426%

O=C(CC1CC1)N[C@@H]1CN(Cc2cccnc2)C[C@@H]2CCCO[C@@H]21
cytotoxicity at 10 µM: -0.995%

Cn1ccnc1CN1CC[C@@H](NS(C)(=O)=O)[C@@H]1Cc1cccnc1
cytotoxicity at 10 µM: 8.54%

CC(c1cccc(-c2cn(Cc3ccoc3)nn2)c1)N(C)C (stereo not given)
cytotoxicity at 10 µM: 1.35%

CCNc1ncc(C(=O)NCc2ccc(F)c(C(F)(F)F)c2)cn1
cytotoxicity at 10 µM: -5.96%

O=C(O)c1ccccc1-c1ccc(Cn2c(=O)cc[nH]c2=O)cc1
cytotoxicity at 10 µM: 5.64%

CC(=O)N1Cc2nccn2CC(CNC(=O)c2ccnnc2)C1 (stereo not given)
cytotoxicity at 10 µM: -138%

COCc1noc(-c2ccc(N3CCCC3c3nccs3)nc2)n1 (stereo not given)
cytotoxicity at 10 µM: 7.12%

CC(C)(O)CSCCNC(=O)c1ccc(F)cc1Cl
cytotoxicity at 10 µM: -10.9%

CNC(=O)c1cccnc1NCCOc1ccccc1
cytotoxicity at 10 µM: -4%

COc1cc(NC(=O)NCc2ccccn2)cc(OC)c1
cytotoxicity at 10 µM: -4.13%

N[C@H]1CN(C(=O)c2ccc3[nH]c(CO)nc3c2)C[C@@H]1c1ccccc1
cytotoxicity at 10 µM: -1.82%

O=C(c1cccs1)N1CCC2(CC1)CN(c1ccsc1)C(=O)CO2
cytotoxicity at 10 µM: -70.5%

CN1CCN(Cc2ccncc2)C(=O)C12CCN(Cc1ccsc1)CC2
cytotoxicity at 10 µM: 3.03%

Cc1ccccc1CN1CCC2(CC1)CN(S(=O)(=O)c1ccccc1)C2
cytotoxicity at 10 µM: -2.78%

CCSc1cc(C(=O)NC2CCN(C(=O)c3ccncc3)CC2)ccn1
cytotoxicity at 10 µM: 5.88%

Cc1cc(C)n(-c2nc(C(=O)NCCN3CCC(C)CC3)cs2)n1
cytotoxicity at 10 µM: 10.2%

NC(=O)c1cncc(N2CCN(Cc3cccc4nsnc34)CC2)n1
cytotoxicity at 10 µM: 8.15%

CC(C)Cc1nc(CS(C)(=O)=O)n(-c2ccccn2)n1
cytotoxicity at 10 µM: 1.66%

O=C(CN(CC(O)c1ccc(F)cc1)C1CC1)Nc1cccnc1 (stereo not given)
cytotoxicity at 10 µM: -4.19%

CCn1ncnc1CN(C/C=C/c1ccccc1)CCOC
cytotoxicity at 10 µM: 4.3%

CCC[C@H]1CN(Cc2cncn2C)C[C@@H]1NC(=O)C1(COC)CCC1
cytotoxicity at 10 µM: -8.26%

CCN(CC)S(=O)(=O)c1ccc2c(c1)N(Cc1ccncc1)C(=O)CS2
cytotoxicity at 10 µM: -5.62%

CC(C)NC(=O)CCNC(=O)CCc1cc(Br)cs1
cytotoxicity at 10 µM: -3.16%

Cc1nn(CC(C)C)c(N(C)C)c1CNCc1cccc2c1OCO2
cytotoxicity at 10 µM: -10.2%

CN1CCN(CC2CN(CC3CC3)Cc3nccn3C2)CC1 (stereo not given)
cytotoxicity at 10 µM: -76.1%

Cc1ccc(CN2C(=O)CCC23CCC(NC2CCOC2)CC3)cc1 (stereo not given)
cytotoxicity at 10 µM: -3.04%

CN(C)CC(=O)N1CC2(CCN(S(=O)(=O)c3ccccc3)C2)C1
cytotoxicity at 10 µM: -6.34%

Cn1nccc1C(=O)N1C[C@@H]2CC[C@H](Oc3cccc(F)c3)[C@@H]2C1
cytotoxicity at 10 µM: -13.8%

CCn1ccnc1CN1CCCN(C(=O)Cc2ccccc2C)CC1
cytotoxicity at 10 µM: -1.99%

Cc1nn(C)c(N(C)C)c1CNCCNS(C)(=O)=O
cytotoxicity at 10 µM: -5.05%

CN(C)c1cc(C2CCCN(S(=O)(=O)C3CCCC3)C2)ccn1 (stereo not given)
cytotoxicity at 10 µM: -20.8%

COC(=O)c1cc(OC)c(OC)cc1N(C)S(C)(=O)=O
cytotoxicity at 10 µM: 7.43%

CC(=O)c1ccc(NC(=O)NCc2cccc(N(C)C)n2)cc1C
cytotoxicity at 10 µM: 6.45%

CC(C)=CCN1CCN(C(=O)c2cc(C(C)C)no2)[C@H]2CS(=O)(=O)C[C@H]21
cytotoxicity at 10 µM: -7.86%

COC(=O)CC1CCN(C(=O)Nc2ccc(-c3ccn[nH]3)cc2)C1 (stereo not given)
cytotoxicity at 10 µM: 3.57%

CNS(=O)(=O)Cc1cccc(CNC(=O)Nc2cn[nH]c2)c1
cytotoxicity at 10 µM: -11.2%

CC(C(=O)NCCCN1CCCCCC1=O)n1cncn1 (stereo not given)
cytotoxicity at 10 µM: -20.9%

CC(NCCn1cccn1)c1cc(F)ccc1F (stereo not given)
cytotoxicity at 10 µM: 6.33%

Cc1ccccc1S(=O)(=O)NC(=O)C1(c2cccc(Cl)c2)CC1
cytotoxicity at 10 µM: 1.97%

CCc1cnc(C)nc1NC(CC)c1ncnn1CC (stereo not given)
cytotoxicity at 10 µM: -10.2%

O=C1CC(C(=O)NCCN2CCOC2=O)c2cc(F)ccc2N1 (stereo not given)
cytotoxicity at 10 µM: -0.511%

CCSCCC(=O)Nc1ncn(Cc2cccnc2)n1
cytotoxicity at 10 µM: 25.1%

CCc1cc(CN(C)Cc2nc(-c3ccc(OC)cc3F)oc2C)on1
cytotoxicity at 10 µM: -3.4%

CCC(C(=O)NC1CCCC1)n1ccc2ncccc2c1=O (stereo not given)
cytotoxicity at 10 µM: 4.2%

CCc1ccc(OCC(O)CN2CCC(O)CC2)cc1 (stereo not given)
cytotoxicity at 10 µM: 3.99%

O=C1N(Cc2ccc(F)c(F)c2)CCCC12CCN(C1CCSCC1)C2 (stereo not given)
cytotoxicity at 10 µM: -19.1%

OCC1CCCN1c1cc(NCc2cccc3cccnc23)ncn1 (stereo not given)
cytotoxicity at 10 µM: -15.6%

CC(C)(C)NC(=O)CN1CCCN(c2ccc(C#N)cn2)CC1
cytotoxicity at 10 µM: -4.31%

COc1ccc(CN2CCc3ncnc(OC(C)C)c3CC2)cc1
cytotoxicity at 10 µM: -1.99%

CCn1cnnc1CNC(=O)N(C)Cc1ccccc1OC
cytotoxicity at 10 µM: -7.32%

CCOc1cccc(CNC(=O)NCC(O)c2cccc(F)c2)c1 (stereo not given)
cytotoxicity at 10 µM: -2.92%

Cc1nn(C)c(C)c1C1CCCN1C(=O)Cc1cn2ccsc2n1 (stereo not given)
cytotoxicity at 10 µM: -45.2%

COc1ccc2[nH]cc(CCNC(=O)C3CCCN(C(C)=O)C3)c2c1 (stereo not given)
cytotoxicity at 10 µM: -5.58%

CCc1cnc(C)nc1NCCC(=O)N1CCC(C)CC1
cytotoxicity at 10 µM: -0.384%

CC(C)c1nsc(N2CCCOCC2)n1
cytotoxicity at 10 µM: -7.86%

CCCNC(=O)C1CCN(CC(O)c2ccccc2C(F)(F)F)CC1 (stereo not given)
cytotoxicity at 10 µM: 3.21%

Cc1ccc(C(=O)N2C[C@@H]3[C@@H](C2)OCC(=O)N3Cc2cccnc2)o1
cytotoxicity at 10 µM: 3.8%

CCn1ccnc1CN1CCC(=O)N(CC2CC2)C(C(C)C)C1 (stereo not given)
cytotoxicity at 10 µM: -10.3%

CCn1cnnc1CNC(=O)NC(C)c1ccc(Cl)s1 (stereo not given)
cytotoxicity at 10 µM: -23.1%

CC(C)(C)CC(=O)N1CCCC2(CC(C(=O)Nc3ccccc3)=NO2)C1 (stereo not given)
cytotoxicity at 10 µM: -6.63%

CC(C)(C)NC(=O)N1CCN2C(=O)OCC2C1 (stereo not given)
cytotoxicity at 10 µM: -1.96%

COc1ccc(Cl)cc1-n1nc(C2CCCC2)nc1Cn1cnnn1
cytotoxicity at 10 µM: -15.5%

COCCO[C@H]1CCN(C(=O)c2cccnc2)[C@H]1Cc1cnn(C)c1
cytotoxicity at 10 µM: 4%

COc1c(CNCc2ccc3c(c2)OCCO3)c(C(C)C)nn1C
cytotoxicity at 10 µM: -3.42%

CCN(CC)C(=O)CCn1ncc2c(Cl)cccc21
cytotoxicity at 10 µM: 12.4%

CCOC[C@@H]1CC[C@H]2[C@H](CCN2C(=O)c2ccncc2F)O1
cytotoxicity at 10 µM: -2.86%

CC(=O)NC1CCCN(c2nc3ccccc3cc2CO)C1 (stereo not given)
cytotoxicity at 10 µM: -50.1%

O=C(c1cscn1)N1CCc2ncnc(-c3ccncc3)c2CC1
cytotoxicity at 10 µM: -4.71%

COc1ccc(CNC(=O)NC2CCN(C)CC2)c(C(F)(F)F)c1
cytotoxicity at 10 µM: -12.2%

CCC(C)NC(=O)CCc1ccnc2ccccc12 (stereo not given)
cytotoxicity at 10 µM: 5.44%

COc1cc(C)sc1C(=O)N1CCC(Nc2cccnc2)CC1
cytotoxicity at 10 µM: -5.07%

O=S1(=O)C[C@@H]2[C@H](C1)N(Cc1ncc[nH]1)CCN2C/C=C/c1ccccc1
cytotoxicity at 10 µM: 11.2%

Cc1ccc(-c2nc(CN3C[C@@H](C)NC[C@@H]3C)c(C)o2)s1
cytotoxicity at 10 µM: -11.7%

Cc1c(Br)c(C(F)F)nn1C(C)C(=O)O (stereo not given)
cytotoxicity at 10 µM: 4.51%

CCn1nc(C)c(CCNC(=O)c2coc(CN3CCOCC3)c2)c1C
cytotoxicity at 10 µM: -0.386%

CNC(=O)N1C[C@@H]2C[C@H](C(=O)Nc3cccnc3)[C@H](C1)O2
cytotoxicity at 10 µM: -76.2%

CC(C)c1ccc(C2CC(=O)Nc3c2cnn3C)cc1 (stereo not given)
cytotoxicity at 10 µM: -2.9%

Cc1cc(C)n(CC(C)CNC(=O)[C@@H](C)NC(=O)OC(C)(C)C)n1 (stereo not given in full)
cytotoxicity at 10 µM: -4.25%

CCOC(=O)CCN(Cc1cccnc1)C(=O)c1cc(Cl)c[nH]1
cytotoxicity at 10 µM: -1.24%

COC(=O)N1CCN(Cc2ccccc2Cl)CC1
cytotoxicity at 10 µM: -0.227%

CCN(CC(=O)NC(C)(C)C)Cc1cccc2c1OCCO2
cytotoxicity at 10 µM: -18.7%

— ChEMBL document CHEMBL4513216, “Probing the Open Global Health Chemical Diversity Library for Multistage-Active Starting Points for Next-Generation Antimalarials” (ACS Infect Dis, 2020)
